# Data published in ChEMBL document CHEMBL1124335, “5-Isoquinolinesulfonamide derivatives. 1. Synthesis and vasodilatory activity of N-(2-guanidinoethyl)-5-isoquinolinesulfonamide derivatives” (1989).
# What was measured:
# Canis familiaris [1] = test: Increasing effect on femoral blood flow (FBF) in femoral artery of anesthetized dogs.; type: functional, Canis lupus familiaris
# Outline: (§1)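 Anesthetized dogs, trachea intubated and ventilated at 12-16 cycles/min, with tidal volume set to hold arterial pH, pCO2 and pO2 within physiological limits. Body temperature kept at 37-38 °C. Drug given locally intra-arterially into the femoral artery, at least three doses per compound. Trapidil 100 μg was given before and after as reference. Femoral blood flow increase read from at least three dose-response curves. Expressed as equieffective dose ratio versus trapidil (mg/mg).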
# Canis familiaris [2] = test: Compound was evaluated for increasing effect on femoral blood flow (FBF) in femoral artery of anesthetized dogs, compared to Trapidil; No detectable vasodilation; type: functional, organism-based; conditions: Canis lupus familiaris; outline: as §1
# Canis familiaris [3] = test: Compound was evaluated for increasing effect on femoral blood flow (FBF) in femoral artery of anesthetized dogs, compared to Trapidil; ND is no detectable vasodilation.; type: functional, organism-based; conditions: Canis lupus familiaris; outline: as §1
SMILES,Equieffective dose ratio vs trapidil for femoral blood flow increase (Canis familiaris [1]),other results
CC1CN(S(=O)(=O)c2cccc3cnccc23)C(C)CN1C(=N)N.Cl (stereo not drawn),1.6,
Cl.O=S(=O)(NCCNC1=NCCN1)c1cccc2cnccc12,24,
Cl.N#CNC(=N)NCCNS(=O)(=O)c1cccc2cnccc12,>50,
COc1ccc([C@@H]2Sc3ccccc3N(CCN(C)C)C(=O)[C@@H]2OC(C)=O)cc1.Cl [DILTIAZEM HYDROCHLORIDE],0.21,
Cl.N=C(N)NCCCCCCNS(=O)(=O)c1cccc2cnccc12,3.8,
N=C(N)NNS(=O)(=O)c1cccc2cnccc12,,FBF (Canis familiaris [2]): No detectable vasodilation
Cl.N=C(N)NCCNS(=O)(=O)c1cccc2cnccc12,1.7,
Cl.O=S(=O)(NCCNc1ncccn1)c1cccc2cnccc12,>30,
Cl.N=C(N)NCCCNS(=O)(=O)c1cccc2cnccc12,4.3,
Cl.N/C(=N\CCNS(=O)(=O)c1cccc2cnccc12)N[N+](=O)[O-],>10,
Cl.N=C(N)N1CCN(S(=O)(=O)c2cccc3cnccc23)CC1,0.62,
CN(CCNS(=O)(=O)c1cccc2cnccc12)C(=N)N.Cl,1.1,
CNC(=N)NCCNS(=O)(=O)c1cccc2cnccc12,,FBF (Canis familiaris [3]): No detectable vasodilation
C/N=C(\NC)NCCNS(=O)(=O)c1cccc2cnccc12.Cl,>50,
Cl.N=C(N)N1CCCN(S(=O)(=O)c2cccc3cnccc23)CC1,0.19,
Cl.N=C(N)NCCCCNS(=O)(=O)c1cccc2cnccc12,16,
CN(CCN=C(N)N)S(=O)(=O)c1cccc2cnccc12.Cl,1.8,
Cl.O=S(=O)(NCCN=C(Nc1ccccc1)Nc1ccccc1)c1cccc2cnccc12,>50,
